Source: PubChem BioAssay AID602301 (The Scripps Research Institute Molecular Screening Center, 2012)
One block for each compound: values may come before it. Activity calls are given as the source filed them.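 The calls were made as follows: active = inhibition of at least 50%; inactive = inhibition below 50%.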

System: Abhydrolase domain-containing protein 11 (ABHD11), Mus musculus
Assay: mouse ABHD11 activity inhibitors in proteome – biochemical, competitive gel ABPP, set 1, selectivity assay for DAGLb inhibitor project, late-stage follow-up (AID 602301)
Conditions: Recombinant ABHD11 in HEK293T proteome, gel ABPP FP-Rh; at 10 µM; hits give high values
Method in brief: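 Material: recombinant mouse ABHD11 spiked into HEK293T membrane proteome overexpressing mouse DAGLb. Input: 0.050 µM ABHD11 in 0.3 mg/mL proteome. Medium: DPBS. Timing: compound pre-incubation 30 min, then probe labelling 30 min, both 37 °C. Measured by: SDS-PAGE in-gel fluorescence, band IOD. Benchmarks: DMSO only (high), gel background (low).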

Compound: CC(C)CN(CCc1ccccc1)C(=O)n1cc(-c2ccc(OC(F)(F)F)cc2)nn1
- inhibition: 10% (inactive)

Compound: O=C(N1CCCCC1Cc1ccccc1)n1cc(-c2ccc(-c3ccc(OC(F)(F)F)cc3)cc2)nn1 (stereo not given)
- inhibition: 20% (inactive)

Compound: O=C(N1CCCCC1Cc1ccccc1)n1cc(-c2ccc(-c3ccccc3C(F)(F)F)cc2)nn1 (stereo not given)
- inhibition: 10% (inactive)

Compound: O=C(N1CCCCC1Cc1ccccc1)n1ncc(-c2ccc(OC(F)(F)F)cc2)n1 (stereo not given)
- inhibition: 10% (inactive)

Compound: O=C(N(CCc1ccccc1)Cc1ccco1)n1cc(-c2ccc(OC(F)(F)F)cc2)nn1
- inhibition: 15% (inactive)

Compound: CC(C)(C)OC(=O)NCCCCCN(CCc1ccccc1)C(=O)n1cc(-c2ccc(OC(F)(F)F)cc2)nn1
- inhibition: 0% (inactive)

Compound: O=C(N1CCCCC1Cc1ccccc1)n1cc(-c2ccc(-c3cccc(C(F)(F)F)c3)cc2)nn1 (stereo not given)
- inhibition: 10% (inactive)

Compound: O=C(N1CCCCC1Cc1ccccc1)n1cc(-c2ccc(-c3ccccc3)cc2)nn1 (stereo not given)
- inhibition: 0% (inactive)

Compound: O=C(N1CCCCC1Cc1ccccc1)n1cc(-c2ccccc2-c2ccccc2)nn1 (stereo not given)
- inhibition: 95%

Compound: O=C(N1CCCCC1Cc1ccccc1)n1cc(-c2ccc(-c3ccccc3OC(F)(F)F)cc2)nn1 (stereo not given)
- inhibition: 20% (inactive)

Compound: O=C(N1CCCCC1Cc1ccccc1)n1ncc(C(O)(c2ccccc2)c2ccccc2)n1 (stereo not given)
- inhibition: 95%

The next lines start with the values.

- inhibition: 10% (inactive)
Compound: O=C(c1ccc(-c2cn(C(=O)N3CCCCC3Cc3ccccc3)nn2)cc1)N1CCCCC1 (stereo not given)

- inhibition: 90%
Compound: O=C(N1CCCCC1Cc1ccccc1)n1cc(-c2ccc(Br)cc2)nn1 (stereo not given)

- inhibition: 10% (inactive)
Compound: O=C(N1CCCCC1Cc1ccccc1)n1cc(-c2ccc(-c3ccc4c(c3)OCO4)cc2)nn1 (stereo not given)

- inhibition: 20% (inactive)
Compound: O=C(N1CCCCC1Cc1ccccc1)n1cc(-c2ccc(-c3cccc(CO)c3)cc2)nn1 (stereo not given)

- inhibition: 20% (inactive)
Compound: O=C(N1CCCCC1Cc1ccccc1)n1cc(-c2ccc(-c3ccccc3CO)cc2)nn1 (stereo not given)

- inhibition: 10% (inactive)
Compound: COc1ccccc1-c1ccc(-c2cn(C(=O)N3CCCCC3Cc3ccccc3)nn2)cc1 (stereo not given)

- inhibition: 50%
Compound: O=C(N1CCCCC1Cc1ccccc1)n1cc(-c2ccc(-c3ccccc3Cl)cc2)nn1 (stereo not given)

- inhibition: 30% (inactive)
Compound: O=C(N1CCCCC1Cc1ccccc1)n1cc(-c2ccc(-c3ccoc3)cc2)nn1 (stereo not given)

- inhibition: 95%
Compound: O=C(N1CCCCC1Cc1ccccc1)n1cc(-c2cc(F)cc(F)c2)nn1 (stereo not given)

- inhibition: 80%
Compound: O=C(N1CCCCC1Cc1ccccc1)n1cc(-c2cccc(-c3ccccc3)c2)nn1 (stereo not given)

- inhibition: 30% (inactive)
Compound: O=C(N1CCCCC1Cc1ccccc1)n1cc(-c2ccc(-c3ccc(C(F)(F)F)cc3)cc2)nn1 (stereo not given)

- inhibition: 60%
Compound: Cc1ccccc1-c1ccc(-c2cn(C(=O)N3CCCCC3Cc3ccccc3)nn2)cc1 (stereo not given)

- inhibition: 20% (inactive)
Compound: O=C(c1ccc(-c2ccc(-c3cn(C(=O)N4CCCCC4Cc4ccccc4)nn3)cc2)cc1)N1CCCCC1 (stereo not given)

- inhibition: 50%
Compound: O=C(N1CCCCC1Cc1ccccc1)n1cc(-c2ccc(OC(F)(F)F)cc2)nn1 (stereo not given)
